Assay results taken from ChEMBL document CHEMBL1126810, “Development of selective tight-binding inhibitors of leukotriene A4 hydrolase” (J Med Chem, 1993).
Each block holds one molecule with its values, some of them ahead of it.

Assays:
Cytosol aminopeptidase = Cytosol aminopeptidase (Homo sapiens, UniProt P28838); assay: Inhibitory concentration against cytosolic leucine aminopeptidase
[1] = target: T1, Leukotriene A-4 hydrolase (Homo sapiens, UniProt P09960); assay: Inhibition of amidase activity of LTA4 hydrolase purified from human leukocytes
T1 sequence (P09960 whole entry): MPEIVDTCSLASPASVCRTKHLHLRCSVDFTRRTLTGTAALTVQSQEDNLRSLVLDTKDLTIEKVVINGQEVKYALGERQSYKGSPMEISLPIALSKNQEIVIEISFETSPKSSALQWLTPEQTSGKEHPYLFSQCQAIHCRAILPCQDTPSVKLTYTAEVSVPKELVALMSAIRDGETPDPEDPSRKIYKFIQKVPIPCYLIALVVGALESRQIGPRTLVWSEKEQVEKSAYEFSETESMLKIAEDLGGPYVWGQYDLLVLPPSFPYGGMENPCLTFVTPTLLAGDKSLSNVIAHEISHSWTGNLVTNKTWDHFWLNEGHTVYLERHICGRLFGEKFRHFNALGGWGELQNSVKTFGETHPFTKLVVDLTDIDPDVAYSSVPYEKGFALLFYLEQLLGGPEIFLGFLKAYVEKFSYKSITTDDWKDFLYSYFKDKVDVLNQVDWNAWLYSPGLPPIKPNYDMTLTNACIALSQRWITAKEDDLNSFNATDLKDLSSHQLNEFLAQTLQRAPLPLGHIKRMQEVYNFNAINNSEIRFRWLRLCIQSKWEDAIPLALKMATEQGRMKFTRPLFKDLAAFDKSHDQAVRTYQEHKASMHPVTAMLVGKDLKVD

[2] = Ratio kcat /Km ([…]/M 1/s); parameters: scale not given here
[3] = target: T2, Leukotriene A-4 hydrolase (Homo sapiens) (UniProt P09960); assay: Kinetic parameter kcat against LTA4 hydrolase purified from human leukocytes
T2 sequence (whole entry): T1 sequence (P09960 whole entry)
Outline: (§1)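 Amino acid amides tested as substrates in 50 mM Tris-Cl, pH 7.6, with 0.1 M NaCl. p-Nitroaniline release read at 410 nm using ε 8850 M⁻¹ cm⁻¹.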

[4] = target: T1, Leukotriene A-4 hydrolase; assay: Ability at 1 mM to inhibit amidase activity of LTA4 hydrolase (1.4 ug) purified from human leukocytes; NI=No inhibition
Outline: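 Human leukocyte enzyme (1.4 μg) in 0.05 M Tris-HCl, pH 8.0, with 1.5 mM L-alanyl p-nitroanilide as substrate. Inhibitor tested at 1 mM; thiol compounds assayed with 5 mM DTT. p-Nitroaniline release followed spectrophotometrically at 405 nm.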

[5] = substrate: NC(N)=NCCC[C@H](N)C(=O)Nc1ccc([N+](=O)[O-])cc1; assay: (§2) Kinetic parameter Vmax against LTA4 hydrolase purified from human leukocytes was determined; outline: as §1
[6] = substrate: NCCCC[C@H](N)C(=O)Nc1ccc([N+](=O)[O-])cc1; assay: as §2; outline: as §1
[7] = substrate: C[C@@H](N)C(=O)Nc1ccc([N+](=O)[O-])cc1; assay: as §2; outline: as §1
[8] = substrate: C[C@H](N)C(=O)Nc1ccc([N+](=O)[O-])cc1; assay: as §2; outline: as §1
[9] = substrate: NC(N)=NCCC[C@H](N)C(=O)Nc1ccc([N+](=O)[O-])cc1; assay: (§3) Kinetic parameter (Km) for hydrolysis of LTA4 hydrolase purified from human leukocytes; outline: as §1
[10] = substrate: NCCCC[C@H](N)C(=O)Nc1ccc([N+](=O)[O-])cc1; assay: as §3; outline: as §1
[11] = substrate: C[C@H](N)C(=O)Nc1ccc([N+](=O)[O-])cc1; assay: as §3; outline: as §1

Sequence of Cytosol aminopeptidase (P28838 whole entry): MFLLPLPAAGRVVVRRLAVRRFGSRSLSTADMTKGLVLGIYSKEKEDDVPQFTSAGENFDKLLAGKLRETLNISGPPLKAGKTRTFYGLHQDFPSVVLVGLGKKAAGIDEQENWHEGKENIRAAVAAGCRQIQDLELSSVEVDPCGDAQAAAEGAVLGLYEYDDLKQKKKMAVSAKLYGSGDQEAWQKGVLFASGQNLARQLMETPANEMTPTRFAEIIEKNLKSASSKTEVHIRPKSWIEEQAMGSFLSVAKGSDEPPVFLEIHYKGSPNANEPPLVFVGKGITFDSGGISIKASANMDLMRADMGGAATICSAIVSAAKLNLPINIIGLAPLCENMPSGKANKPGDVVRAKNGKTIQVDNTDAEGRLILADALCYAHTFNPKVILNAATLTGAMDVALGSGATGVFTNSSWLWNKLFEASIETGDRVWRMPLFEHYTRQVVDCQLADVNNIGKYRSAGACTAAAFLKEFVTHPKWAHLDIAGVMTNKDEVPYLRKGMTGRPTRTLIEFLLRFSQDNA

Molecule: O=C(Nc1ccc([N+](=O)[O-])cc1)[C@@H]1CCCN1
Ratio [2]: 0.0015 | k cat [3]: 0.15 s⁻¹

Molecule: NCCCC[C@H](N)C(=O)Nc1ccc([N+](=O)[O-])cc1
Ratio [2]: 0.00035 | k cat [3]: 0.035 s⁻¹

Molecule: N[C@H](CS)Cc1ccc(OCc2ccccc2)cc1
IC50 (Cytosol aminopeptidase): > 50 µM

Molecule: CCCCC/C=C\C\C=C/C=C/C=C/[C@@H]1O[C@H]1CCCC(=O)O
Ratio [2]: 0.09 | k cat [3]: 0.68 s⁻¹

Molecule: COC(=O)C(S)C(N)Cc1ccccc1 (stereo not given)
IC50 [1]: 250 µM

Molecule: CCOC(=O)CC(F)(F)C(=O)c1[nH]cnc1C
IC50 [1]: > 1000 µM

Molecule: C[C@H](N)C(=O)Nc1ccc([N+](=O)[O-])cc1
Ratio [2]: 0.0012 | k cat [3]: 0.6 s⁻¹

Molecule: NC(N)=NCCC[C@H](N)C(=O)Nc1ccc([N+](=O)[O-])cc1
Ratio [2]: 0.00075 | k cat [3]: 0.15 s⁻¹

Molecule: NC(Cc1ccccc1)P(=O)(O)NCC(=O)O (stereo not given)
IC50 [1]: > 100 µM

B1: Leukotriene A-4 hydrolase (Homo sapiens), P09960 (protein)
chain: T1 sequence (P09960 whole entry)
Vmax (nM min-1 mg-1) [5]: 135 | Vmax (nM min-1 mg-1) [6]: 30 | Vmax (nM min-1 mg-1) [7]: 0 | Vmax (nM min-1 mg-1) [8]: 530 | Km [9]: 200 µM | Km [10]: 100 µM | Km [11]: 500 µM

Next, values leading:

IC50 (Cytosol aminopeptidase): > 100 µM
Molecule: N[C@@H](Cc1ccc(OCc2ccccc2)cc1)C(=O)C(=O)OCc1ccccc1

IC50 [1]: 20 µM
Molecule: N[C@@H](Cc1ccccc1)[C@H](O)C(=O)OCc1ccccc1

Ratio [2]: 0.0005 | k cat [3]: 0.15 s⁻¹
Molecule: CC(C)C[C@H](N)C(=O)Nc1ccc([N+](=O)[O-])cc1

IC50 (Cytosol aminopeptidase): 80 µM
Molecule: N[C@@H](Cc1ccc(OCc2ccccc2)cc1)[C@H](O)C(=O)OCc1ccccc1

IC50 [1]: > 100 µM
Molecule: CC(C)C[C@H](/N=C(\S)[C@H](O)[C@@H](N)Cc1ccccc1)C(=O)O

IC50 [1]: > 250 µM
Molecule: CC(C)C[C@H](NC(=O)C(S)C(N)Cc1ccccc1)C(=O)O (stereo not given in full)

IC50 [4]: Not Active
Molecule: COC(=O)[C@H](O)[C@H](N)Cc1ccccc1

IC50 [4]: Not Active
Molecule: N[C@H](Cc1ccccc1)[C@H](O)C(=O)O

IC50 [1]: > 100 µM
Molecule: CC(C)C[C@H](/N=C(\S)[C@@H](O)[C@H](N)Cc1ccccc1)C(=O)O

IC50 (Cytosol aminopeptidase): 50 µM
Molecule: COC(=O)C(=O)[C@@H](N)Cc1ccc(OCc2ccccc2)cc1

IC50 [1]: > 100 µM
Molecule: CC(C)C[C@H](/N=C(\S)[C@H](O)[C@H](N)Cc1ccccc1)C(=O)O

IC50 [1]: > 100 µM
Molecule: N[C@@H](Cc1ccccc1)[C@H](O)C(=O)NCc1ccccc1

IC50 [4]: Not Active
Molecule: COC(=O)[C@@H](O)[C@H](N)Cc1ccccc1
